Experiment [1] concerns Staphylococcus aureus. The experiment can be described thus: Antibacterial activity against Staphylococcus aureus ATCC 25923 after 24 hrs by NCCLS two fold broth microdilution method. The experiment is classed as functional. The settings on record: ATCC 25923, 24 h. A digest of the protocol:
(§1)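 Two-fold serial broth microdilution in 96-well plates following NCCLS. Compounds were dissolved in DMSO as stocks, then diluted in Mueller–Hinton broth to final concentrations of 0.5–512 µg/mL. Plates were inoculated and incubated at 37 °C for 24 h, with growth read visually and spectrophotometrically. MIC was taken as the lowest concentration giving complete growth inhibition. Run in triplicate, with a DMSO-plus-inoculum solvent control.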
A general note: Dilution methods test growth across graded concentrations, often in twofold steps.

The test system of experiment [2] is Staphylococcus aureus. The experiment can be described thus: Antibacterial activity against methicillin-resistant Staphylococcus aureus N315 after 24 hrs by NCCLS two fold broth microdilution method. The experiment is classed as functional. The settings on record: N315, 24 h. The procedure, abridged:
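Two-fold serial broth microdilution per NCCLS. Chloromycin and norfloxacin as reference drugs; DMSO with inoculum, no drug, as solvent control. Incubation 37 °C for 24 h. Growth read visually and spectrophotometrically. MIC is the lowest concentration completely inhibiting growth; triplicate.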

The subject of another experiment is Bacillus subtilis. The experiment can be described thus: Antibacterial activity against Bacillus subtilis ATCC 21216 after 24 hrs by NCCLS two fold broth microdilution method. Particulars: ATCC 21216, 24 h. The experiment is classed as functional. A digest of the protocol:
as §1

The test system of the next experiment is Micrococcus luteus. In words: Antibacterial activity against Micrococcus luteus ATCC 4698 after 24 hrs by NCCLS two fold broth microdilution method. The class given is functional. Particulars: NCTC 2665, 24 h. A digest of the protocol:
as §1

Another experiment relates to Bacillus. In words: Antibacterial activity against Bacillus proteus ATCC 13315 after 24 hrs by NCCLS two fold broth microdilution method. The class given is functional. Particulars: ATCC 13315, 24 h. A digest of the protocol:
as §1

In the next experiment the test system is Escherichia coli. The experiment can be described thus: Antibacterial activity against Escherichia coli ATCC 8099 after 24 hrs by NCCLS two fold broth microdilution method. The experiment is classed as functional. Particulars: ATCC 8099, 24 h. The procedure, abridged: (§2)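 Two-fold serial broth microdilution in 96-well plates following NCCLS. Plates were inoculated and incubated at 37 °C for 24 h, with growth read visually and spectrophotometrically. MIC was taken as the lowest concentration giving complete growth inhibition. Run in triplicate, with a DMSO-plus-inoculum solvent control.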

Another experiment relates to Pseudomonas aeruginosa. In words: Antibacterial activity against Pseudomonas aeruginosa ATCC 27853 after 24 hrs by NCCLS two fold broth microdilution method. The experiment is classed as functional. The settings on record: ATCC 27853, 24 h. A digest of the protocol: as §2
Another experiment deals with Salmonella typhi. The experiment can be described thus: Antibacterial activity against Bacillus typhi after 24 hrs by NCCLS two fold broth microdilution method. The settings on record: Salmonella enterica. The experiment is classed as functional, Salmonella enterica subsp. enterica serovar Typhi. The procedure, abridged:
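Two-fold serial broth microdilution per NCCLS. DMSO stocks diluted in Mueller–Hinton broth to 512, 256, 128, 64, 32, 16, 8, 4, 2, 1, 0.5 µg/mL. Chloromycin and norfloxacin as reference drugs; DMSO with inoculum, no drug, as solvent control. Incubation 37 °C for 24 h. Growth read visually and spectrophotometrically. MIC is the lowest concentration completely inhibiting growth; triplicate.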

The test system of the next experiment is Candida albicans. The experiment can be described thus: Antifungal activity against Candida albicans ATCC 76615 after 24 hrs by NCCLS two fold broth microdilution method. The experiment is classed as functional. Particulars: ATCC 76615, 24 h. The procedure, abridged: (§3)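 Two-fold serial microdilution following NCCLS. A spore suspension in sterile distilled water was prepared from one-day-old cultures grown on Sabouraud agar and adjusted to a final 1–5 × 10^3 spores/mL. DMSO stocks were diluted in RPMI 1640 to eleven concentrations (0.5–512 µg/mL), inoculated and held at 35 °C for 24 h. Growth was read visually and spectrophotometrically, MIC was the lowest concentration with complete inhibition, and runs were in triplicate.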

Another experiment deals with Pichia norvegensis. The experiment can be described thus: Antifungal activity against Candida mycoderma after 24 hrs by NCCLS two fold broth microdilution method. The class given is functional.
The next experiment relates to Cyberlindnera jadinii. The experiment can be described thus: Antifungal activity against Candida utilis after 24 hrs by NCCLS two fold broth microdilution method. The settings on record: Williopsis jadinii. The experiment is classed as functional. A digest of the protocol: as §3
The test system of the next experiment is Saccharomyces cerevisiae. In words: Antifungal activity against Saccharomyces cerevisiae after 24 hrs by NCCLS two fold broth microdilution method. The experiment is classed as functional. The procedure, abridged:
as §3

Another experiment concerns Aspergillus flavus. The experiment can be described thus: Antifungal activity against Aspergillus flavus after 24 hrs by NCCLS two fold broth microdilution method. The class given is functional. The procedure, abridged:
as §3

Values after ≈ are worked out from the molar mass of the structure shown.

For orientation: MIC means the least concentration at which growth counts as inhibited. Regarding `CCCCCCCCCCn1c(CS(=O)(=O)c2ccc(N)cc2)nc2ccccc21`, the MIC against Staphylococcus aureus [1], in the experiment with Staphylococcus aureus [2], in the experiment with Bacillus subtilis, in the experiment on Micrococcus luteus, in the experiment on Bacillus and in the experiment with Escherichia coli was 512 µg/mL (≈ 1200 µM) each time. Besides, the MIC in the experiment with Pseudomonas aeruginosa is 512 µg/mL (≈ 1200 µM); against Salmonella typhi, 512 µg/mL (≈ 1200 µM); against Candida albicans it was 512 µg/mL (≈ 1200 µM); against Pichia norvegensis, 512 µg/mL (≈ 1200 µM); against Cyberlindnera jadinii, 8 µg/mL (≈ 18.7 µM); against Saccharomyces cerevisiae, 512 µg/mL (≈ 1200 µM). The same compound showed a minimum inhibitory concentration (MIC) in the experiment with Aspergillus flavus of 512 µg/mL (≈ 1200 µM).
Take `Nc1ccc(S(=O)(=O)Cc2nc3ccccc3n2Cc2cccc(Cl)c2)cc1`: the MIC in the experiment with Staphylococcus aureus [1] was determined as 32 µg/mL (≈ 77.7 µM); in the experiment with Staphylococcus aureus [2], 512 µg/mL (≈ 1240 µM); with Bacillus subtilis it was 512 µg/mL (≈ 1240 µM); against Micrococcus luteus, 256 µg/mL (≈ 621 µM); in the experiment with Bacillus, 256 µg/mL (≈ 621 µM); against Escherichia coli, 32 µg/mL (≈ 77.7 µM). Also, the MIC in the experiment on Pseudomonas aeruginosa is 256 µg/mL (≈ 621 µM); against Salmonella typhi, 512 µg/mL (≈ 1240 µM); with Candida albicans it was 512 µg/mL (≈ 1240 µM); with Pichia norvegensis, 512 µg/mL (≈ 1240 µM); in the experiment on Cyberlindnera jadinii, 512 µg/mL (≈ 1240 µM); against Saccharomyces cerevisiae, 256 µg/mL (≈ 621 µM). Moreover, the minimum inhibitory concentration (MIC) against Aspergillus flavus stood at 16 µg/mL (≈ 38.8 µM).
For the compound `CCCCCCCCn1c(CS(=O)(=O)c2ccc(N)cc2)nc2ccccc21`, the minimal inhibitory concentration (MIC) in the experiment on Staphylococcus aureus [1], against Staphylococcus aureus [2], in the experiment on Bacillus subtilis, against Micrococcus luteus, in the experiment with Bacillus and against Escherichia coli was 512 µg/mL (≈ 1280 µM) each time. The MIC against Pseudomonas aeruginosa was 512 µg/mL (≈ 1280 µM); against Salmonella typhi, 512 µg/mL (≈ 1280 µM); with Candida albicans, 64 µg/mL (≈ 160 µM); with Pichia norvegensis, 256 µg/mL (≈ 641 µM); in the experiment on Cyberlindnera jadinii, 512 µg/mL (≈ 1280 µM); with Saccharomyces cerevisiae, 512 µg/mL (≈ 1280 µM). Moreover, inhibition of growth against Aspergillus flavus (MIC) required 512 µg/mL (≈ 1280 µM).
Take `CC(=O)Nc1ccc(S(=O)(=O)Cc2nc3ccccc3n2CCCCCn2c3ccccc3c3ccccc32)cc1`: the MIC turned out to be 256 µg/mL (≈ 453 µM) in the experiment on Staphylococcus aureus [1]; 512 µg/mL (≈ 907 µM) with Staphylococcus aureus [2]; 512 µg/mL (≈ 907 µM) against Bacillus subtilis; 128 µg/mL (≈ 227 µM) in the experiment with Micrococcus luteus; 512 µg/mL (≈ 907 µM) in the experiment on Bacillus; 512 µg/mL (≈ 907 µM) with Escherichia coli. The MIC is 16 µg/mL (≈ 28.3 µM) against Pseudomonas aeruginosa; 64 µg/mL (≈ 113 µM) with Salmonella typhi; 512 µg/mL (≈ 907 µM) against Candida albicans; 32 µg/mL (≈ 56.7 µM) in the experiment with Pichia norvegensis; 512 µg/mL (≈ 907 µM) in the experiment with Cyberlindnera jadinii; 32 µg/mL (≈ 56.7 µM) with Saccharomyces cerevisiae. Besides, in the experiment on Aspergillus flavus, the MIC came to 128 µg/mL (≈ 227 µM).
Turning to `CCCCCCCCCCCCn1c(CS(=O)(=O)c2ccc(NC(C)=O)cc2)nc2ccccc21`, the MIC is 512 µg/mL (≈ 1030 µM) in the experiment with Staphylococcus aureus [1]; 512 µg/mL (≈ 1030 µM) in the experiment with Staphylococcus aureus [2]; 512 µg/mL (≈ 1030 µM) against Bacillus subtilis; 512 µg/mL (≈ 1030 µM) with Micrococcus luteus; 512 µg/mL (≈ 1030 µM) with Bacillus; 256 µg/mL (≈ 514 µM) against Escherichia coli. Moreover, the minimum inhibitory concentration (MIC) against Pseudomonas aeruginosa, in the experiment with Salmonella typhi, in the experiment with Candida albicans, in the experiment on Pichia norvegensis, in the experiment with Cyberlindnera jadinii and in the experiment with Saccharomyces cerevisiae was 512 µg/mL (≈ 1030 µM) in each case. In addition, in the experiment on Aspergillus flavus, the lowest concentration to inhibit growth (MIC) was 512 µg/mL (≈ 1030 µM).
Consider `CCCCCCCn1c(CS(=O)(=O)c2ccc(N)cc2)nc2ccccc21`, for which the MIC came to 512 µg/mL (≈ 1330 µM) against Staphylococcus aureus [1]; 512 µg/mL (≈ 1330 µM) with Staphylococcus aureus [2]; 512 µg/mL (≈ 1330 µM) with Bacillus subtilis; 128 µg/mL (≈ 332 µM) against Micrococcus luteus; 512 µg/mL (≈ 1330 µM) with Bacillus; 512 µg/mL (≈ 1330 µM) in the experiment on Escherichia coli. Moreover, the minimal inhibitory concentration (MIC) is 512 µg/mL (≈ 1330 µM) against Pseudomonas aeruginosa; 512 µg/mL (≈ 1330 µM) against Salmonella typhi; 512 µg/mL (≈ 1330 µM) in the experiment with Candida albicans; 512 µg/mL (≈ 1330 µM) with Pichia norvegensis; 512 µg/mL (≈ 1330 µM) in the experiment with Cyberlindnera jadinii; 64 µg/mL (≈ 166 µM) against Saccharomyces cerevisiae. Further, the minimal inhibitory concentration (MIC) against Aspergillus flavus was found to be 512 µg/mL (≈ 1330 µM).
As for `CCCCCn1c(CS(=O)(=O)c2ccc(NC(C)=O)cc2)nc2ccccc21`, the minimal inhibitory concentration (MIC) with Staphylococcus aureus [1] was determined as 32 µg/mL (≈ 80.1 µM); with Staphylococcus aureus [2] it was 128 µg/mL (≈ 320 µM); in the experiment on Bacillus subtilis, 64 µg/mL (≈ 160 µM); in the experiment on Micrococcus luteus, 32 µg/mL (≈ 80.1 µM); with Bacillus, 256 µg/mL (≈ 641 µM); with Escherichia coli, 256 µg/mL (≈ 641 µM). Besides, the MIC worked out at 4 µg/mL (≈ 10 µM) in the experiment on Pseudomonas aeruginosa; 32 µg/mL (≈ 80.1 µM) with Salmonella typhi; 256 µg/mL (≈ 641 µM) with Candida albicans; 16 µg/mL (≈ 40 µM) against Pichia norvegensis; 32 µg/mL (≈ 80.1 µM) in the experiment with Cyberlindnera jadinii; 64 µg/mL (≈ 160 µM) with Saccharomyces cerevisiae. Moreover, it took 32 µg/mL (≈ 80.1 µM) to inhibit growth against Aspergillus flavus (MIC).
